# A selection: hits, their analogues and other compounds. The true share with any hit is near 2.6%.
# T cell HTS = T cell immune modulation candidate. response (vesicle binding), % at 7 µM. 2C CD8+ T cell-vesicle binding, flow cytometry; stronger effect = lower value. 0.068% of 330,000 active;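 active = response, share of CD8 T cells binding vesicles, and their 90th percentile fluorescence all below set limits, cut at about 80% in these data, passing the limit was not always enough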;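 also: values below 100% mean blocked vesicle binding to the CD8+ T cells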
#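 Benchmarks: naked versus QL9-loaded vesicles / Assay system: purified 2C TCR transgenic mouse naive CD8+ T cells / Technique: high-throughput flow cytometry with anti-B7-1 and anti-CD8 staining / Timing: Cell–vesicle co-incubation 1.5 h at 37 °C, staining 20 min on ice / Read-out: percent CD8+ FL2 mean versus row control / Probe or stimulus: QL9-loaded Drosophila micro-vesicles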
# Rce1 inh = inhibitors of yeast Ras-converting enzyme | Q03530 | yeast membranes, quenched prenylated peptide cleavage fluorescence | calls only | 0.27% of 290,000 active;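 active = fall in fluorescence gain of 50% or more versus controls, with final raw signal at or below 3038400; inconclusive = same 50% fall but final raw signal above 3038400; inactive = fall in fluorescence gain under 50%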;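 also: plate controls were neutral control wells for no effect and wells lacking membranes for full effect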
# GRK2 inh = human GRK2 inhibition via aptamer displacement; inhibition of aptamer binding, % at 10 µM; bead flow cytometry, FAM-aptamer displacement from GRK2; 0.59% of 330,000 active;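 active = inhibition of aptamer binding above 40%, roughly 3 SD of noise, on plates passing a quality check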;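 also: median bead fluorescence of bound FAM aptamer so fluorescent compounds give negative values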
# Target sequence (P25098 whole entry, looked up): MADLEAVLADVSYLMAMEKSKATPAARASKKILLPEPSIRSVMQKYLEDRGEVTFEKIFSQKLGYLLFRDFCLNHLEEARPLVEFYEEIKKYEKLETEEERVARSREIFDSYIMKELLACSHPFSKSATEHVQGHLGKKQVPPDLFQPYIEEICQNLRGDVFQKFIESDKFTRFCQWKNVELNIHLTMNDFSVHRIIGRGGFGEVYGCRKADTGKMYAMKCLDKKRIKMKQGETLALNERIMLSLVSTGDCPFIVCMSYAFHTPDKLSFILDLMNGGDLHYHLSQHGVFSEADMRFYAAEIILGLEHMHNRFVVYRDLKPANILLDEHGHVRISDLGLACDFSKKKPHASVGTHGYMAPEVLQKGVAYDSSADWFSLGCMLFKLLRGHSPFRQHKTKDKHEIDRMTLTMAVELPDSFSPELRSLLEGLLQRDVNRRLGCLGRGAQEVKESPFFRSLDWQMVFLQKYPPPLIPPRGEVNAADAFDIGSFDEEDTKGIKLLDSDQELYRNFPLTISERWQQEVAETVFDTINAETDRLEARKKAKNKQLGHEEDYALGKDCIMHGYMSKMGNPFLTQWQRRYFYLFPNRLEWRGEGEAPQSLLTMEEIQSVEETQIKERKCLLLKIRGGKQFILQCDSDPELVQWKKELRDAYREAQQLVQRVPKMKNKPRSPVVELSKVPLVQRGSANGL
# SKN-1 block = C. elegans SKN-1 inhibition; C. elegans VP596 Pgst-4::GFP/RFP ratio, acrylamide-induced, 24 h; inhibition, % at 21.8 µM; 0.49% of 360,000 active; AID 624304;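 active = interference check ratio from 0.5 to 1.5 plus GFP to RFP signal ratio inhibition reaching or exceeding a fixed threshold, cut at about 30% in these data, passing the limit was not always enough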
# Rin1-Abl PPI inh = inhibitors of human Rin1-Abl protein interaction. AID 588664. TR-FRET Rin1/Abl binding, biochemical. inhibition, % at 7.35 µM. P00519+Q13671. 0.4% of 360,000 active; in the data active = inhibition above about 5%, passing the limit was not always enough
# Myeloid diff 2 = myeloid differentiation induction; calls only at 10 µM; ER-HoxA9 myeloid progenitors, lysozyme-GFP differentiation, flow cytometry; 1% of 360,000 active; AID 624256;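 active = normalized GFP-positive differentiation at or above the plate's own cutoff, the solvent-only control mean plus 3 SD; inconclusive = no clear call, values can overlap the other calls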;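 also: cells exposed to compound for four days before flow analysis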
# GRK2 inh confirm = human GRK2 inhibition confirmation, cherry pick 1; AID 504451; 4% of 2,000 active; aptamer displacement, % at 10 µM; shares compounds with GRK2 inh; bead-bound GRK2, FAM-aptamer displacement, flow cytometry;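 active = aptamer displacement above 40%, near three times the noise of non-fluorescent compounds, on plates passing quality checks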;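 also: negative values mostly reflect intrinsic compound fluorescence rather than true enhancement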
# Aptamer quench SP = counter-screen for GRK2 aptamer inhibitors: fluorescent aptamer quenchers. shares compounds with GRK2 inh. Carboxyfluorescein RNA aptamer on beads, flow cytometry quenching; stronger effect = lower value. fluorescence response (% of DMSO), % at 10 µM. 2,000 tested, under 10 active;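 active = compounds that quench the bead-bound fluorescent RNA probe, cutting fluorescence to under half of the solvent control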;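 also: counterscreen run without GRK2 so only probe quenching by compound is measured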
# * hit, by the source's call; i = inactive; ? = inconclusive; . = not tested or not shown; + = active, no number.
SMILES,T cell HTS,Rce1 inh,GRK2 inh,SKN-1 block,Rin1-Abl PPI inh,Myeloid diff 2,GRK2 inh confirm,Aptamer quench SP
CN1C/C(=C/c2ccncc2)C(=O)/C(=C/c2ccncc2)C1,515.9,.,2.0,21.7,-0.8,i,.,.
O=C(N/N=C/c1ccc(O)cc1)c1[nH]c2ccc(Br)cc2c1-c1ccccc1,196.0,i,51.0*,14.5,-1.2,.,-7.5,100.0
O=C(CCCCC(=O)NC1CCCC1)NC1CCCC1,351.4,i,0.0,8.4,-0.6,i,.,.
CC1(C)CC(=O)C(C(C2=C(O)CC(C)(C)CC2=O)c2ccco2)C(=O)C1 (centres undefined),296.4,i,94.0*,-3.2,4.3,i,-0.5,103.8
CCOc1cc(N2CCOCC2)c(OCC)cc1NC(=O)c1cc(S(=O)(=O)N2CCOCC2)ccc1F,364.7,.,5.0,-33.3,1.9,i,-2.1,95.6
NC(=O)c1ccsc1NC(=O)COC(=O)CNC(=O)c1ccc(F)cc1,448.2,.,55.0*,24.5,4.3,i,-1.1,103.7
CN1C/C(=C/c2ccsc2)C(=O)/C(=C/c2ccsc2)C1,227.0,i,63.0*,8.5,3.6,?,-0.1,95.8
COc1ccc(CNC(=O)c2cc3c(=O)n4cccc(C)c4nc3n(CC3CCCO3)c2=N)cc1 (centres undefined),190.2,i,0.0,3.4,-3.0,i,-1.6,96.8
CCOc1ccccc1N(C(=O)Cn1nnnc1-c1ccc(C)o1)C(CC)C(=O)NC(C)(C)C (centres undefined),299.0,i,97.0*,-3.6,-1.7,i,-1.4,102.2
Cc1ccc2c(c1)Oc1ccc(NC(=O)CCl)cc1C(=O)N2,400.5,i,41.0*,1.8,-2.4,i,-7.8,116.3
COc1ccccc1C(=O)NC(CCSC)C(=O)NCCCn1nc(C)cc1C (centres undefined),228.4,i,3.0,2.5,1.2,i,.,.
O=C(c1ccc(=O)oc1)N1CCCc2ccccc21,182.3,i,42.0*,23.5,4.0,i,6.9,106.2
CCOC(=O)C1=CCN(S(=O)(=O)c2ccc(C)cc2)C1c1ccccc1F (centres undefined),.,.,.,3.1,3.0,i,.,.
NC(=O)c1cccc(Nc2nc(C(N)COCc3ccccc3)cs2)n1 (centres undefined),.,.,.,0.5,-2.0,i,.,.
COc1ccc(CC2(CO)CCN(S(=O)(=O)c3sccc3C)CC2)cc1,354.4,i,1.0,-9.5,0.4,i,.,.
COc1ccc(CN(C)CCCn2cnc(C(=O)Nc3ccc(C)c(C)c3)n2)cc1OC,.,.,.,14.3,-5.5,i,.,.
COc1cccc(NC(=O)CSc2c3c(nc4ccccc24)CCCC3)c1,169.1,i,0.0,3.1,-5.8,i,.,.
CC(C)NC(=O)N(C)C[C@@H]1Oc2cc(Br)ccc2S(=O)(=O)N([C@@H](C)CO)C[C@H]1C,.,.,.,4.1,2.6,i,.,.
CC1CN(C=O)CC(C)N1CCN1C(C)CN(C=O)CC1C (centres undefined),.,.,.,5.5,6.0,i,.,.
O=C(c1ccccc1C(=O)N1CCN(c2ccccc2F)CC1)N1CCN(c2ccccc2F)CC1,173.8,i,77.0*,-7.5,0.6,i,3.3,96.5
COc1ccccc1N1CCN(C(=O)CSc2nc3ccccc3[nH]2)CC1,274.1,i,96.0*,-2.0,0.3,i,-27.7,103.4
COc1ccc(NC(=O)CC2C(=O)N(c3ccc(F)cc3)C(=S)N2NC(=O)c2ccccc2)cc1 (centres undefined),392.9,i,6.0,-5.4,-3.7,i,.,.
CCOc1cc(N2CCOCC2)c(OCC)cc1NC(=O)c1cccc(S(=O)(=O)N2CCOCC2)c1,469.0,.,30.0,-5.4,2.4,i,1.2,97.0
CCOC(=O)Cn1cc(Cl)c(=O)c(Cl)c1,871.5,i,85.0*,-4.6,-4.8,i,-2.8,101.9
O=C(COC(=O)C1(c2ccc(Cl)cc2)CCCC1)NCc1ccco1,631.4,i,6.0,1.7,-1.8,i,1.8,105.1
SMILES,T cell HTS,Rce1 inh,GRK2 inh,SKN-1 block,Rin1-Abl PPI inh,Myeloid diff 2,GRK2 inh confirm,Aptamer quench SP
COc1ccc2oc(C(=O)N(Cc3ccco3)Cc3cccs3)c(C)c2c1,156.6,i,80.0*,18.8,-1.5,i,0.5,97.4
Cc1c(Cl)cccc1NS(=O)(=O)c1ccc2c(c1)C1C=CCC1C(c1ccc(C(=O)O)cc1)N2 (centres undefined),112.2,.,52.0*,7.2,9.2*,.,3.7,93.3
CCN(CC)C(=O)Cc1cc(C(=O)O)c2ccccc2n1,751.1,i,29.0,1.3,3.1,i,-7.6,103.7
O=C(NNC(=S)Nc1ccccc1C(F)(F)F)c1ccc(Br)o1,955.0,.,42.0*,-5.5,0.7,i,1.9,101.1
CC1CC(C)CN(CCCNS(=O)(=O)c2cc(Br)cc3c2N(C(=O)C2CC2)CC3)C1 (centres undefined),541.2,i,8.0,-0.9,-0.5,?,.,.
Cc1oc(/C=N/NC(=O)CC2(C)OCCO2)cc1Br,307.1,i,35.0,0.3,0.4,i,0.5,98.6
O=C1C=C(C#Cc2ccc(Oc3ccccc3)cc2)C[C@@H](c2ccc(F)cc2)C1,.,.,.,-3.8,1.1,i,.,.
O=Cc1c(NCc2ccc(Cl)cc2)c2ccccc2[nH]c1=O,87.6,i,100.0*,8.7,1.4,i,4.2,94.4
O=C(CCS(=O)(=O)c1ccccc1)Nc1ccccn1,638.1,i,76.0*,-3.6,0.7,i,2.2,100.7
CCOc1ccc(Oc2ccc(NC(=O)[C@@H](NC(N)=O)[C@@H](C)CC)cc2)cc1,198.3,i,96.0*,-6.3,-0.9,i,5.8,98.4
CC1CCN(S(=O)(=O)c2ccc(C(=O)OC(C)C(=O)NC3CCCCC3C)cc2)CC1 (centres undefined),678.0,i,0.0,14.3,3.7,i,-22.8,97.9
CCCn1c(=O)c2sccc2n2c(CCCC(=O)NCc3ccco3)nnc12,616.9,i,70.0*,-3.2,2.5,i,13.2,99.9
